Bioassay records deposited in PubChem BioAssay by Broad Institute.
CDK5 inh: inhibitors of human CDK5/p35 kinase | Recombinant CDK5/p35, ADP-Glo luminescence, 60 min | inhibition, % at 10 µM | 330,000 compounds, 0.01% hits | AID 488839;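 active means highest replicate inhibition of at least 50% and at least 75% of replicates reaching 50%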
dFosB act: enhances mouse delta FosB homodimer DNA binding | P13346 | purified delta FosB, TAMRA-CDK5 oligo fluorescence polarization; percent of positive-control signal above neutral wells | activation, % at 25 µM | 340,000 compounds, 0.99% hits | AID 493131;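 active means mean activation above about 17%, with every replicate also reaching it, limit read from the data, passing the limit was not always enough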
SR-BI DiI inh: blocks mouse SR-BI lipid uptake from DiI-HDL; inhibition, % at 12.5 µM; 320,000 compounds, 0.96% hits; AID 488896; ldlA[mSR-BI] CHO cells, DiI-HDL uptake fluorescence, 3 h;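 active means mean replicate inhibition of at least 70% and a set share of replicates each scoring 70 or more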
Target sequence (Q61009 whole entry, looked up): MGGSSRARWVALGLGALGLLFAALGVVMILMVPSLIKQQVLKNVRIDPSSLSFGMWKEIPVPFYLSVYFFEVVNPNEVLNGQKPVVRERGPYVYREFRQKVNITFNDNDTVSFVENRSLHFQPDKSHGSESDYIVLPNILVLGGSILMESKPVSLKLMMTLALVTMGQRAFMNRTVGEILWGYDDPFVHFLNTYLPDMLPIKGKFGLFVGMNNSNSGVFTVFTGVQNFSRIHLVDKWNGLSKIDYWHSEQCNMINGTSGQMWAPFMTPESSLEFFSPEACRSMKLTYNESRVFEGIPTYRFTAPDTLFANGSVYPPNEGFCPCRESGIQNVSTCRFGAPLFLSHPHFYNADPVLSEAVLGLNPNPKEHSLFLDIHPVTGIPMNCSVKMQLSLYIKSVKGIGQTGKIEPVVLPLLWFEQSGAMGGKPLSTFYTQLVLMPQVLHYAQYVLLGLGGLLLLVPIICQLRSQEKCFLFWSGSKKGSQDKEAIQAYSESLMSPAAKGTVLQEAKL
SR-BI uptake up: enhances SR-BI lipid uptake from DiI-HDL. CHO ldlA[mSR-BI] cells, DiI-HDL uptake fluorescence, 3 h; 100 = double the neutral-control signal. activation, % at 12.5 µM. 320,000 compounds, 0.096% hits. AID 504775;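 active means mean replicate activation of at least 60% and every replicate at or above 60%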
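Assay system: CHO ldlA[mSR-BI] cells, LDL receptor-null, SR-BI overexpressing; medium: Ham's F12 with 0.5% BSA, HEPES 25 mM, pH 7.4; also added: DiI-HDL 10 µg/mL; timing: 3 h uptake period with compound, 37 °C; signal: DiI fluorescence, bottom read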
Hits are given with their value; - = inactive; ? = inconclusive; . = no result shown; ! = not active in a repeat. A selection: hits, their analogues and other compounds. The true share with any hit is near 2%.

SMILES	CDK5 inh	dFosB act	SR-BI DiI inh	SR-BI uptake up
CSc1ccc2c(c1)C(N1CCN(C)CC1)Cc1ccccc1S2 (stereo not drawn)	-	19.0!	-	-
CCOc1ccc(NC(=O)CN2C(=O)CCSc3ccc(S(=O)(=O)N4CCCC4)cc32)cc1	-	37	-	-
Cc1ccc(/C=C2/Sc3ccc(C(=O)NCc4ccccn4)cc3NC2=O)cc1	-	?	-	-
COc1ccc(/C=N\NC(=O)c2ccccc2)cc1COc1ccc(F)cc1	-	-	-	-
NS(=O)(=O)c1ccc2nc(NC(=O)c3ccc4ncsc4c3)sc2c1	-	-	-	-
COc1cccc(CNCCSc2nnnn2C)c1	-	-	-	60.4
O=C(c1ccco1)N1N=C(c2cccs2)CC1c1cc([N+](=O)[O-])ccc1O (stereo not drawn)	-	-	-	-
O=C(Nc1c(F)cccc1F)c1ccc2c(c1)CCN2S(=O)(=O)c1ccccc1	-	-	-	-
NS(=O)(=O)c1ccc(CCNC(=O)CCNS(=O)(=O)c2ccccc2C(F)(F)F)cc1	-	-	-	-
COc1ccc(NC(=O)c2cc(C3CC3)nc3c2cnn3C(C)C)cc1OC	-	-	74	-
CCOC(=O)c1cnc2cc(-c3ccc(Cl)cc3)nn2c1N	-	-	86	-
O=C(NN1C(=O)/C(=C/c2ccc(O)c(O)c2)SC1=S)c1ccccc1	-	-	-	-
O=C(Cn1cnc2ccccc2c1=O)Nc1nnc(C2CC2)s1	-	-	-	-
O=C(Cc1ccccc1)N/N=C/c1cc(Br)cc(Cl)c1O	-	54	-	-
Cc1ncc(CO)c(/C=N/NC(=O)c2cc(Br)ccc2O)c1O	-	-	116.5	-
COc1ccc(N2CCN(C(=O)c3sc4ncn(CC(=O)N5CCCCC5C)c(=O)c4c3C)CC2)cc1 (stereo not drawn)	-	-	-	-
O=C(N/N=C/c1ccco1)c1cc2ccccc2o1	-	-	-	-
COc1ccc(NC(=O)COc2ccc(Br)cc2)c(OC)c1	-	-	-	-
O=C(/C=C/NNC(=O)c1cccc(Br)c1)c1cccc(Br)c1	-	-	-	-
Cc1onc(-c2ccccc2)c1C(=O)NC(=S)NNC(=O)c1ccccc1O	-	-	117	-
CCOc1ccccc1/C=C/c1onc(C)c1S(=O)(=O)N1CCC(C(=O)N(CC)CC)CC1	-	-	71	-
O=[N+]([O-])c1ccccc1CSc1ccccn1	-	-	-	-
Oc1ccc(C2=NN(c3ccccc3)C(c3ccc(F)cc3)C2)cc1 (stereo not drawn)	-	-	-	-
COC(=O)N/N=C1\CCCc2c(C)cc(C)cc21	-	-	-	-
COc1cc(C(=O)NCCc2c[nH]c3ccccc23)ccc1OCc1c(C)noc1C	-	-	83.1	-
SMILES	CDK5 inh	dFosB act	SR-BI DiI inh	SR-BI uptake up
O=C(Nc1ccc(F)cc1)C1CCCN(S(=O)(=O)c2ccc3[nH]c(=O)ccc3c2)C1 (stereo not drawn)	-	18	-	-
COc1ccc(OC)c(CCNC(=O)C(=O)Nc2ccc3nc4n(c(=O)c3c2)CCCCC4)c1	-	-	77	-
CCOc1ccccc1NC(=O)C1C2CCC3C(CCC21)C3(Cl)Cl (stereo not drawn)	-	-	73	-
Fc1cccc(-c2cc3nc4c(c(NCc5ccco5)n3n2)CCCC4)c1	-	-	-	-
O=C(CN1CCCC1)Nc1c(Cl)cccc1Cl	-	-	-	-
COc1ccc(CC(=O)OCC(=O)NCc2ccco2)cc1OC	-	-	-	-
COc1ccc(Nc2ncnc3c2c(C)c(C)n3CCO)cc1	-	-	-	-
Cc1cccc(N2CCN(C(=O)CCC(=O)N3CC(C)Oc4ccccc43)CC2)c1C (stereo not drawn)	-	-	-	-
Clc1ccc(/C=N/c2c(-c3ccc(Cl)cc3)nc3n2CCS3)cc1	-	-	89	-
COCCSc1ccccc1C(=O)Nc1cc([N+](=O)[O-])ccc1OC	-	-	83	-
